# High-throughput results from PubChem.
# EBI2 antag = EBI2 (human) antagonism; EBI2 beta-arrestin recruitment, luminescence, 7a,25-OHC stimulated; inhibition, % at 5 µM; actives 0.81% (n = 360,000); in the data active = inhibition above about 38%;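 note: enzyme fragment complementation signal reports receptor beta-arrestin coupling in cells; 0% = agonist plus DMSO wells and 100% = wells without agonist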
# MC4R barr agon = human MC4R agonism via beta-arrestin; actives 0.98% (n = 360,000); activation, % at 8.9 µM; AID 540308; U2OS MC4R beta-arrestin complementation, luminescence; percent of melanotan II response, DMSO zero;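 active = activation above a per-plate cutoff, the mean activation of sample wells on that plate plus 3 SD, cut at about 8% in these data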
# MC4R antag cAMP = blocks human MC4R cAMP signaling; P32245; MC4R-expressing cells, MTII-stimulated cAMP, LANCE TR-FRET; inhibition, % at 6.5 µM; actives 0.48% (n = 360,000); AID 540295;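 active = inhibition above its plate's cutoff, the mean of tested wells on that plate plus 3 SD, cut at about 29% in these data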;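 note: 0% = Melanotan II alone and 100% = Melanotan II plus saturating MCL0020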
#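 Assay system: U2OS-MC4R stable cell line; Also added: Melanotan II; Technique: Eu-cAMP/anti-cAMP TR-FRET, emission 671 nm; Times: 30-min compound, 1-h challenge, 1-h detection, room temperature.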
# m5-HT2A agonist = agonists of mouse serotonin 5-HT2A receptor (HTR2A). activation, % at 7.6 µM. AID 624169. CHO-K1 mHTR2A beta-arrestin complementation, luminescence; percent of 30 µM serotonin response. actives 0.66% (n = 360,000);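 active = activation above a run cutoff, the mean activation of all tested compounds plus 3 SD, cut at about 14% in these data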;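 note: 0% = plate median of compound wells and 100% = 30 µM serotonin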
# Target sequence (P35363 whole entry, looked up): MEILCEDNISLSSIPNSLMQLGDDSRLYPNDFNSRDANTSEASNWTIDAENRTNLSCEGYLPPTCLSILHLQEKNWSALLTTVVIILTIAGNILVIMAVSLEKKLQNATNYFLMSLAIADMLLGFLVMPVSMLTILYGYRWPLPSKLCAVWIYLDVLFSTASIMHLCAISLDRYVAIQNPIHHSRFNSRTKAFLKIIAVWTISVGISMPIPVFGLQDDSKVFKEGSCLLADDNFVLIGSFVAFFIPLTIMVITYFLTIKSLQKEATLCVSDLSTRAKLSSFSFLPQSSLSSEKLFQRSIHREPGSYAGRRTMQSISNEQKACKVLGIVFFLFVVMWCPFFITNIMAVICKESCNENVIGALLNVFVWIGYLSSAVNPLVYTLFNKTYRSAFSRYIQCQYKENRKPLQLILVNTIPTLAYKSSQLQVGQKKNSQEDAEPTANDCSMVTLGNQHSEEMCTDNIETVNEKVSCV
# * marks the source's active call; other numbers are inactive results; . = no result shown. Rows were chosen to be rich in hits. Some 2.8% of all compounds tested hit in one or more screens of this group.
SMILES,EBI2 antag,MC4R barr agon,MC4R antag cAMP,m5-HT2A agonist
O=C(c1cccs1)c1no[n+]([O-])c1C(=O)c1cccs1,3.9,17.4*,4.7,1.0
Cc1ccc(N2C(=O)/C(=C\c3ccco3)SC2=S)cc1,0.0,10.3*,10.1,1.2
COc1ccc(C(=O)/C=C/C(=O)N(Cc2ccccc2OC)C(C(=O)NC2CCCCC2)c2ccncc2)c(O)c1 (stereo not given),5.7,3.8,14.6,-1.7
Cc1cccc(NC(=O)C2CC(=O)OC23CCCCC3)c1 (stereo not given),4.2,-0.2,0.6,-2.8
O=C(Nc1ccccc1-c1ccccc1)C(c1ccccc1)c1ccccc1,13.7,9.4*,0.7,0.3
CNC[C@@H]1OCc2cnnn2CCCC(=O)N([C@H](C)CO)C[C@H]1C,-2.9,-0.2,-7.0,2.8
NS(=O)(=O)c1ccc(N/N=C/c2cn(-c3ccccc3)nc2-c2ccccc2)c([N+](=O)[O-])c1,15.9,4.0,-0.1,-2.2
CCOC(=O)C(C)Sc1nc2c(c(-c3cccs3)c1C#N)CCC2 (stereo not given),12.8,-0.5,15.2,-1.5
CC(=O)Oc1ccc(C(c2ccc(OC(C)=O)cc2)c2ccccn2)cc1,-7.8,75.1*,-31.3,0.2
CCOC(=O)N1CCN(C(=O)c2ccccc2NC(=O)c2ccc(F)cc2)CC1,15.3,8.4*,2.7,0.0
CCOC(=O)[C@]12CCCC=C1N(CCc1ccc(OC)c(OC)c1)C(=O)[C@H](CC(=O)N1CCCCC1)C2,-1.6,.,.,-1.6
COc1cccc(-n2nnnc2S(C)(=O)=O)c1,24.1,-2.6,43.1*,-6.6
COc1ccc(C(=O)Nc2ccc(Nc3ccccc3)cc2)cc1[N+](=O)[O-],14.9,0.6,-10.1,-3.6
COc1ccc(OC)c(NC(=O)c2c(NC(=O)CNCc3ccco3)sc3c2CCC3)c1,14.1,9.2*,16.1,-0.3
N#CN=CN1CC=C(c2ccc(Cl)cc2)CC1,-6.7,-0.4,0.3,-2.9
COc1ccc(-c2cc(C(=O)NC(C)c3ccccn3)c3ccccc3n2)cc1OC (stereo not given),5.3,-0.5,-9.4,20.1*
CCCCCCOC(=O)c1ccc(OC(=O)c2cccnc2)cc1,-30.8,-0.7,-2.6,22.2*
COc1ccc(NC(=O)Cn2nnc(-c3ccccc3)c2COc2ccc(C(C)=O)cc2)cn1,6.2,-0.4,-9.2,5.9
O=C1OCCC1Sc1nc2ccccc2c(=O)n1-c1ccc(F)cc1 (stereo not given),1.7,0.0,4.0,-1.2
CCn1cc(C(=O)O)c(=O)c2cnc(N3CCN(C(=S)NC(=O)c4ccccc4)CC3)nc21,4.1,0.0,16.4,-3.5
O=C(Nc1cccc(O)c1)c1cccc(S(=O)(=O)Nc2cccc(O)c2)c1,-4.7,-1.6,17.9,0.7
CCCn1nc(C(=O)Nc2cccc(S(=O)(=O)N3CCOCC3)c2)c2ccccc2c1=O,0.1,-0.7,13.1,0.1
COc1ccc(-c2nc(-c3ccc4c(c3)OCO4)[nH]c2-c2ccc(OC)cc2)cc1,47.5*,-1.0,-0.3,-2.7
N=C(N)SCc1cn(-c2ccccc2)nc1-c1ccc(Br)cc1,-23.4,16.6*,1.3,-5.6
O=C(Cc1sc(Nc2ccccc2)nc1-c1ccccc1)NCc1ccccc1,23.4,0.3,4.8,-6.3
SMILES,EBI2 antag,MC4R barr agon,MC4R antag cAMP,m5-HT2A agonist
CN(C)CCCN(C(=O)CCOc1ccccc1)c1nc2c(F)cccc2s1,47.6*,-2.9,-9.7,13.9
O=C(Nc1ccc(F)cc1F)c1c(C(F)(F)F)ccnc1Oc1ccc(Cl)cc1,10.2,2.8,3.0,-3.2
COCCN(CCOC)C(=O)CSc1ccc(S(=O)(=O)N2CCN(C)CC2)cn1,2.5,-1.0,-2.8,-2.3
COc1ccc(NC(=O)c2c(NC(=O)CNCc3ccco3)sc3c2CCC3)c(OC)c1,23.5,-1.4,1.8,-0.9
COc1ccc(C(O)c2ncc(-c3ccccc3)[nH]2)cc1F (stereo not given),-12.5,0.6,14.3,9.3
Cc1ccc2nc(N(CCCN(C)C)C(=O)c3cc(-c4cccs4)nc4ccccc34)sc2c1,3.4,9.2*,5.4,-21.9
Cc1nc2sc(C(=O)Nc3ccccc3)c(N)c2c(C)c1[N+](=O)[O-],3.5,9.3*,-9.0,-5.2
CCc1ccc(OCC(=O)NC(=S)Nc2ccc(S(=O)(=O)NC3CCCCC3)cc2)cc1,-0.3,8.3*,-8.6,1.2
CC1=C/C(=N\OS(=O)(=O)c2ccccc2)C(C(C)C)=CC1=O,-43.2,30.7*,45.4*,-5.7
O=c1[nH]c2ccc(Cl)cc2c(O)c1-c1ccccc1,3.8,0.1,7.0,0.0
Cn1c(SCC(=O)c2ccc3c(c2)NC(=O)CO3)nc2ccccc21,30.4,14.4*,27.1,-2.4
COc1ccc2ccccc2c1/C=N/NC(=O)c1sc(N)c(C#N)c1C,4.5,10.3*,-10.8,3.7
COc1cccc(-c2cc(NC=O)c3ncc(-c4ccc(C(C)=O)cc4)n3c2)c1,22.8,8.4*,2.0,-0.9
COc1ccc(OC)c(-c2cc(C(=O)Nc3c(C)nn(Cc4ccccc4)c3C)no2)c1,3.2,-1.2,2.9,-0.6
N#Cc1nc(-c2ccc(Cl)cc2)oc1NCc1cccc2c1OCO2,-2.7,8.5*,1.9,-6.2
CCOC(=O)C1CCN(Cc2cccc(Oc3ccccc3)c2)CC1,-1.6,0.7,7.6,14.1
COC(=O)[C@]12CCCCC=C1N(Cc1cccc3ccccc13)C(=O)[C@H](CC(=O)NCc1cccs1)C2,19.2,.,.,-0.1
Cc1ccc(S(=O)(=O)N(C)C[C@@H]2OCc3cnnn3CCCC(=O)N([C@H](C)CO)C[C@H]2C)cc1,-1.2,-0.7,-4.7,6.0
Cc1c(Cl)cccc1NC(=O)c1cc(-c2ccccc2O)n[nH]1,15.2,9.3*,-5.0,-4.1
CC(=O)N1CCC(c2nc3ccccc3n2C(C)C(=O)NCc2ccccc2)CC1 (stereo not given),-10.9,.,.,2.9
Cc1ccc(NC(=O)C(=O)NC(C)C2COc3ccccc3O2)cc1 (stereo not given),-6.0,10.9*,-3.2,12.0
CCC1CCc2c(sc3nc(SCC(=O)NCc4ccco4)n(-c4ccccc4)c(=O)c23)C1 (stereo not given),6.5,8.7*,8.9,1.4
O=C(NCCc1c[nH]c2ccccc12)C(=O)NCC(c1ccco1)N1CCN(c2ccccc2F)CC1 (stereo not given),58.0*,5.5,3.5,-0.9
Brc1ccccc1Cn1c(-c2cscn2)nc2ccccc21,10.9,9.3*,-0.2,0.4
CC(C)C[C@H]1CNC(=S)N1CC1CCN(CCCCc2ccccc2)CC1,-6.8,0.6,1.4,-6.8
C=CCn1c(SCC(C)=O)nc2scc(-c3ccc(C)o3)c2c1=O,13.6,8.3*,0.2,-2.1
O=C1N=C(N2CCN(c3ccccc3)CC2)S/C1=C\c1cn[nH]c1-c1ccccc1,-14.9,8.5*,-3.3,-3.0
CC(C)NC(=O)C1(C)CCN1Cc1cccc(C#N)c1 (stereo not given),-4.1,-0.7,-7.0,0.1
CCOC(=O)c1cc(C#N)c(NCc2ccccc2)nc1C,25.3,8.8*,-7.3,2.6
COc1ccc(C(c2nnnn2C(C)(C)C)N2CCN(C/C=C/c3ccccc3)CC2)cc1 (stereo not given),36.8,.,.,-7.7
